In ChEMBL document CHEMBL3774346, “Rational design, synthesis and biological evaluation of 1,3,4-oxadiazole pyrimidine derivatives as novel pyruvate dehydrogenase complex E1 inhibitors” (Bioorg Med Chem, 2016):

Columns and labels:
[1] = Inhibition of Escherichia coli PDHc-E1 expressed in Escherichia coli TB1 using sodium pyruvate as substrate and ThDP after 3 mins by 2,6-DCPIP based microplate reader method
Method in brief: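 The enzyme (7.1 µM) was preincubated 3 min at 37 °C with varied inhibitor in 50 mM K3PO4 pH 7.2, 2.0 mM pyruvate and 0.8 mM 2,6-DCPIP. ThDP (0–200 µM) started the reaction, read as A600 decrease. IC50 came from a Hill fit of initial rates.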

[2] = Antibacterial activity against Synechocystis sp. PCC 6803; format: functional
[3] = Antibacterial activity against Synechocystis sp. PCC 6803 at 10 uM; format: functional
Alternaria solani = test: Antifungal activity against Alternaria solani at 100 ug/ml; format: functional
Rhizoctonia solani = test: Antifungal activity against Rhizoctonia solani at 100 ug/ml; format: functional
Botrytis cinerea = test: Antifungal activity against Botrytis cinerea at 100 ug/ml; format: functional
[4] = test system: Colletotrichum orbiculare; test: Antifungal activity against Colletotrichum orbiculare at 100 ug/ml; format: functional
Escherichia coli [5] = test: Inhibition of Escherichia coli PDHc-E1 expressed in Escherichia coli TB1 at 100 uM using sodium pyruvate as substrate after 3 mins by 2,6-DCPIP based microplate reader method
[6] = target: T1, Pyruvate dehydrogenase E1 component subunit alpha, somatic form, mitochondrial (Sus scrofa) (UniProt P29804); test: Inhibition of pig heart PDHc-E1 using sodium pyruvate as substrate at 100 uM after 3 mins by 2,6-DCPIP based microplate reader method
T1 sequence (whole entry): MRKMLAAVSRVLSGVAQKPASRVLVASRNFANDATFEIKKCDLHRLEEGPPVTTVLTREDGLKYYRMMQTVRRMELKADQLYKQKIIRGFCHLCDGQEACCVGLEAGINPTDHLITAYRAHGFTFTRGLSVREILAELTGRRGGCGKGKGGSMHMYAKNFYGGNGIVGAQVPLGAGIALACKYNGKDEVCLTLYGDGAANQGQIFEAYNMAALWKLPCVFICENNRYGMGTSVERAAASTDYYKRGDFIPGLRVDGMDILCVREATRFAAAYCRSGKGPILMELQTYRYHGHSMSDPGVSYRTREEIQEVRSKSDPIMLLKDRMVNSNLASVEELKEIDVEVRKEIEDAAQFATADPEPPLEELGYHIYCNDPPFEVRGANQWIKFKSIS

[7] = Inhibition of Escherichia coli PDHc-E1 E571A mutant expressed in Escherichia coli TB1 using sodium pyruvate as substrate and ThDP after 3 mins by 2,6-DCPIP based microplate reader method
Method in brief: (§1)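 Point mutants were made by PCR mutagenesis on a pMAL-c2x-PDHc-E1 template, DpnI-digested and passed through DH5α. […] Assays used 7.1 µM enzyme, 50 mM K3PO4 pH 7.2, 2.0 mM pyruvate and 0.8 mM DCPIP, with 3 min preincubation at 37 °C and ThDP (0–200 µM) start. A600 was read and IC50 taken by Hill fit.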

[8] = Inhibition of Escherichia coli PDHc-E1 V192A mutant expressed in Escherichia coli TB1 using sodium pyruvate as substrate and ThDP after 3 mins by 2,6-DCPIP based microplate reader method; method in brief: as §1
[9] = Inhibition of Escherichia coli PDHc-E1 M194A mutant expressed in Escherichia coli TB1 using sodium pyruvate as substrate and ThDP after 3 mins by 2,6-DCPIP based microplate reader method; method in brief: as §1
[10] = Inhibition of Escherichia coli PDHc-E1 F602A mutant expressed in Escherichia coli TB1 using sodium pyruvate as substrate and ThDP after 3 mins by 2,6-DCPIP based microplate reader method; method in brief: as §1
[11] = Inhibition of Escherichia coli PDHc-E1 E522A mutant expressed in Escherichia coli TB1 using sodium pyruvate as substrate and ThDP after 3 mins by 2,6-DCPIP based microplate reader method; method in brief: as §1
[12] = Inhibition of Escherichia coli TB1 PDHc-E1 H106A mutant expressed in Escherichia coli TB1 using sodium pyruvate as substrate and ThDP after 3 mins by 2,6-DCPIP based microplate reader method; method in brief: as §1
[13] = Inhibition of Escherichia coli TB1 PDHc-E1 K392A mutant expressed in Escherichia coli TB1 using sodium pyruvate as substrate and ThDP after 3 mins by 2,6-DCPIP based microplate reader method; method in brief: as §1
Escherichia coli [14] = test: Selectivity index, ratio of IC50 for Escherichia coli PDHc-E1 K392A mutant to IC50 for Escherichia coli WT PDHc-E1
Escherichia coli [15] = test: Selectivity index, ratio of IC50 for Escherichia coli PDHc-E1 H106A mutant to IC50 for Escherichia coli WT PDHc-E1

Row | SMILES | IC50 [1] [µM] | EC50 [2] [µM] | inhibition (Escherichia coli [5]) [%] | inhibition [6] [%] | IC50 [7] [µM] | IC50 [8] [µM] | IC50 [9] [µM] | IC50 [10] [µM] | IC50 [11] [µM] | IC50 [12] [µM] | IC50 [13] [µM] | Ratio IC50 (Escherichia coli [14]) | Ratio IC50 (Escherichia coli [15]) | inhibition at 10 µM [3] [%] | inhibition at 100 µg/mL (Alternaria solani) [%] | inhibition at 100 µg/mL (Rhizoctonia solani) [%] | inhibition at 100 µg/mL (Botrytis cinerea) [%] | inhibition at 100 µg/mL [4] [%]
1 | CNc1nc(C(F)(F)F)c(-c2nnc(SCc3cn(Cc4cnc(C)nc4N)nn3)o2)s1 | 0.97 | 0.83 | 100 | 26.1 | 5.02 | 33.2 | 19.1 | 5.08 | 10.8 | 11.6 | 20.4 | 20 | 11 | 90 | 41 | 14 | 50 | 36
2 | CNc1nc(C)c(-c2nnc(SCc3cn(Cc4cnc(C)nc4N)nn3)n2N)s1 | 11.1 | 2.99 |  |  |  |  |  |  |  |  |  |  |  | 90 | 25 | 17 | 11 | 16
3 | Cc1ncc(Cn2cc(COc3ccccc3)nn2)c(N)n1 | 55.1 | > 50 |  |  |  |  |  |  |  |  |  |  |  | < 30 |  |  |  | 
4 | Cc1ncc(Cn2cc(CSc3nnc(-c4ccc(F)cc4)o3)nn2)c(N)n1 | 9.11 | 5.34 |  |  |  |  |  |  |  |  |  |  |  | 90 | 44 | 0 | 60 | 32
5 | Cc1ncc(Cn2cc(CSc3nnc(-c4ccccc4Cl)o3)nn2)c(N)n1 | 12.4 | 2.28 |  |  |  |  |  |  |  |  |  |  |  |  |  |  |  | 
6 | Cc1ncc(Cn2cc(CSc3nnc(-c4ccccc4[N+](=O)[O-])o3)nn2)c(N)n1 | 9.84 | 4.76 |  |  |  |  |  |  |  |  |  |  |  | 90 | 58 | 40 | 54 | 48
7 | Cc1ncc(Cn2cc(CSc3nnc(-c4sc(N)nc4C(F)(F)F)o3)nn2)c(N)n1 | 3.94 | 1.61 | 100 | 28.3 |  |  |  |  |  |  |  |  |  | 90 | 53 | 11 | 60 | 25
8 | Cc1ncc(Cn2cc(CSc3nnc(-c4sc(N)nc4C)o3)nn2)c(N)n1 | 4.36 | 1.63 | 100 | 27.1 |  |  |  |  |  |  |  |  |  | 90 | 56 | 11 | 31 | 24
9 | Cc1ncc(Cn2cc(CSc3nnc(-c4ccccc4F)o3)nn2)c(N)n1 | 19.2 | 8.05 |  |  |  |  |  |  |  |  |  |  |  |  | 40 | 0 | 28 | 32
10 | Cc1ncc(Cn2cc(CSc3nnc(-c4ccc([N+](=O)[O-])cc4Cl)o3)nn2)c(N)n1 | 12.8 | 6.37 |  |  |  |  |  |  |  |  |  |  |  |  | 35 | 46 | 54 | 38
11 | Cc1ncc(Cn2cc(CSc3nnc(-c4sc(N)nc4C)n3N)nn2)c(N)n1 | 7.02 | 2.3 |  |  |  |  |  |  |  |  |  |  |  | 90 | 29 | 16 | 16 | 26

The remaining compounds from weak to strong by IC50 [1], led by results:

Row | IC50 [1] [µM] | EC50 [2] [µM] | inhibition (Escherichia coli [5]) [%] | inhibition [6] [%] | IC50 [7] [µM] | IC50 [8] [µM] | IC50 [9] [µM] | IC50 [10] [µM] | IC50 [11] [µM] | IC50 [12] [µM] | IC50 [13] [µM] | Ratio IC50 (Escherichia coli [14]) | Ratio IC50 (Escherichia coli [15]) | SMILES | inhibition at 10 µM [3] [%] | inhibition at 100 µg/mL (Alternaria solani) [%] | inhibition at 100 µg/mL (Rhizoctonia solani) [%] | inhibition at 100 µg/mL (Botrytis cinerea) [%] | inhibition at 100 µg/mL [4] [%]
12 | 36.3 | > 50 |  |  |  |  |  |  |  |  |  |  |  | Cc1ncc(Cn2cc(COc3ccccc3[N+](=O)[O-])nn2)c(N)n1 | < 30 |  |  |  | 
13 | 26.4 | > 50 |  |  |  |  |  |  |  |  |  |  |  | Cc1ncc(Cn2cc(COc3ccc(Cl)cc3)nn2)c(N)n1 | < 30 |  |  |  | 
14 | 18.7 | > 50 |  |  |  |  |  |  |  |  |  |  |  | Cc1ncc(Cn2cc(COc3ccc(Cl)cc3Cl)nn2)c(N)n1 | < 30 |  |  |  | 
15 | 15.9 | 5.35 |  |  |  |  |  |  |  |  |  |  |  | Cc1ncc(Cn2cc(CSc3nnc(-c4ccc(C(F)(F)F)cc4)o3)nn2)c(N)n1 | 90 | 35 | 0 | 45 | 45
16 | 15.7 | 9.86 |  |  |  |  |  |  |  |  |  |  |  | CNc1nc(C(F)(F)F)c(-c2nnc(SCc3cn(Cc4cnc(C)nc4N)nn3)n2N)s1 |  | 21 | 11 | 8 | 28
17 | 13.2 | 5.99 |  |  |  |  |  |  |  |  |  |  |  | Cc1ncc(Cn2cc(CSc3nnc(-c4ccc(Cl)cc4Cl)o3)nn2)c(N)n1 |  |  |  |  | 
18 | 10.4 | 5.14 |  |  |  |  |  |  |  |  |  |  |  | Cc1ncc(Cn2cc(CSc3nnc(-c4cccc([N+](=O)[O-])c4)o3)nn2)c(N)n1 | 90 | 48 | 60 | 59 | 40
19 | 8.8 | > 50 |  |  |  |  |  |  |  |  |  |  |  | Cc1ncc(Cn2cc(COc3ccc([N+](=O)[O-])cc3)nn2)c(N)n1 | < 30 |  |  |  | 
20 | 8.61 | 2.33 |  |  |  |  |  |  |  |  |  |  |  | Cc1ncc(Cn2cc(CSc3nnc(-c4cc([N+](=O)[O-])cc([N+](=O)[O-])c4)o3)nn2)c(N)n1 | 90 | 30 | 30 | 41 | 33
21 | 7.87 | 5.15 |  |  |  |  |  |  |  |  |  |  |  | Cc1ncc(Cn2cc(CSc3nnc(-c4ccccc4)o3)nn2)c(N)n1 | 90 | 47 | 30 | 60 | 40
22 | 7.59 | 9.04 |  |  |  |  |  |  |  |  |  |  |  | Cc1ncc(Cn2cc(CSc3nnc(-c4ccc([N+](=O)[O-])cc4)o3)nn2)c(N)n1 |  | 60 | 55 | 45 | 35
23 | 7.08 | 5.25 |  |  |  |  |  |  |  |  |  |  |  | Cc1ncc(Cn2cc(CSc3nnc(-c4ccc(Cl)cc4)o3)nn2)c(N)n1 | 90 | 60 | 46 | 45 | 52
24 | 6.62 | 1.51 | 100 | 15.6 |  |  |  |  |  |  |  |  |  | CNc1nc(C)c(-c2nnc(SCc3cn(Cc4cnc(C)nc4N)nn3)o2)s1 | 90 | 44 | 11 | 31 | 26
25 | 5.03 | 3.24 |  |  |  |  |  |  |  |  |  |  |  | Cc1ncc(Cn2cc(CSc3nnc(-c4sc(N)nc4C(F)(F)F)n3N)nn2)c(N)n1 | 90 | 21 | 11 | 20 | 35
